Measured values reported in article PMC3299854 (Neurobiology of Disease, 2012).
Entries after “also recorded” stand apart in the source; their conditions may differ. Where two headings read alike, the source gives them in different places.

Legend:
[1] = tested on: NCXrev; test: NCXrev-mediated ion currents, voltage ramp whole-cell patch-clamp; format: cell-based, rat; settings: 5 mM Ni2+, 10 μM KB-R7943, 10 μM MK801, 50 μM memantine, 50 μM AP-5
[2] = tested on: NMDAR; test: NMDA-induced ion currents, whole-cell voltage-clamp; format: cell-based, rat
[3] = tested on: neurons; settings: ref Levy and Lipton, 1990; cited from earlier work
[4] = tested on: NMDAR; test: NMDA-induced increase in [Ca2+]c, calcium imaging; format: cell-based, rat; settings: for IC50: read-out: IC50, inhibition of NMDA-induced increases in [Ca2+]c
[5] = tested on: cultured hippocampal neurons; format: cell-based, rat
[6] = tested on: cultured hippocampal neurons; test: Glutamate-induced plasma membrane depolarization; format: cell-based, rat; settings: Annine-6plus; 25 μM glutamate plus 10 μM glycine; 1 μM MK801, 50 μM memantine, 200 μM AP-5
Procedure, shortened: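 Rat P1 hippocampal neurons, glia-free, 12–14 DIV, in standard NaCl bath (pH 7.4). Loaded with 4 μM Annine-6plus for 5 min at room temperature; excitation 480 nm, emission >570 nm; F480 expressed as F/F0. Inhibitors in 0.2% DMSO. 142 mM KCl substituted for NaCl at end for full depolarization. Depolarization shown as % resting potential over time; mean ± s.e.m., n=3.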

[7] = tested on: NCXrev (reverse Na+/Ca2+ exchanger); test: Gramicidin-induced; format: cell-based, rat; settings: for efficacy of inhibition of gramicidin-induced increase in [Ca2+]c / IC50: 5 μM gramicidin; for efficacy of inhibition of gramicidin-induced increase in [Ca2+]c: 1 μM MK801, 50 μM memantine, 200 μM AP-5 (Fig. 3); for IC50: read-out: IC50, inhibition of gramicidin-induced increase in [Ca2+]c, bath with 5 μM nifedipine and 1 mM ouabain, Suppl. Fig. 6
[8] = tested on: cultured hippocampal neurons; test: NMDA-induced increase in [Na+]c; format: cell-based, rat; settings: MK801 1 μM, memantine 10 μM, AP-5 20 μM; Suppl. Fig. 4
[9] = tested on: cultured hippocampal neurons; test: Glutamate-induced increase in [Na+]c, fluorescence imaging; format: cell-based, rat; settings: 25 μM glutamate plus 10 μM glycine; for effect on glutamate-induced increases in [Na+]c: SBFI, 1 μM MK801, 50 μM memantine, 200 μM AP-5; for effect on glutamate-induced increase in [Na+]c: Sodium Green, 10 μM EIPA, 10 μM MK801
[10] = tested on: cultured hippocampal neurons; test: NMDA-induced DCD, calcium imaging; format: cell-based, rat; settings: 30 μM NMDA plus 10 μM glycine; MK801 1 μM, memantine 10 μM, AP-5 20 μM; Suppl. Fig. 3
[11] = tested on: cultured hippocampal neurons; test: NMDA-induced plasma membrane depolarization; format: cell-based, rat; settings: 30 μM NMDA plus 10 μM glycine; MK801 1 μM, memantine 10 μM, AP-5 20 μM; Suppl. Fig. 5
[12] = tested on: cultured hippocampal neurons; settings: CNQX 10–100 μM; ref Brustovetsky et al., 2011; cited from earlier work
[13] = tested on: NMDAR; settings: read-out: IC50, inhibition of NMDAR; ref Brustovetsky et al., 2011; cited from earlier work
[14] = tested on: forward mode of NCX; test: Forward mode of NCX; format: cell-based; settings: authors' unpublished data
[15] = whole-cell voltage-clamp, Suppl. Fig. 2
[16] = rat cultured hippocampal neurons, Suppl. Fig. 1

Compound | effect on NCXrev-mediated ion currents [1] | effect on NMDA-induced ion currents [2, 15] | extent of inhibition of NMDA-induced increases in [Ca2+]c [4, 16] | IC50 [4, 16] [nM] | effect on glutamate-induced DCD [5] | effect on glutamate-induced plasma membrane depolarization [6] | efficacy of inhibition of gramicidin-induced increase in [Ca2+]c [7] | IC50 [7] [nM] | effect on [Na+]c elevated after NMDA application [8] | effect on glutamate-induced increases in [Na+]c [9] | effect on DCD induced by NMDA [10] | effect on plasma membrane depolarization induced by NMDA [11] | effect on glutamate-induced increase in [Na+]c [9] | effect on forward mode of NCX [14] | further results
N[C@H](CCCP(=O)(O)O)C(=O)O [AP-5, D-(−)-2-Amino-5-phosphonopentanoic acid] | practically without effect | inhibited NMDA-induced ion currents | completely inhibited | 2200 ± 30 | failed to prevent DCD; also recorded: failed to prevent or attenuate | nor prevented | much less efficacious | 2800 ± 700 | significantly lowered | neither attenuated | completely prevented DCD | completely prevented | – | – | neuroprotection against glutamate excitotoxicity [3]: only moderately effective
N#Cc1cc2[nH]c(=O)c(=O)[nH]c2cc1[N+](=O)[O-] [CNQX, 6-cyano-7-nitroquinoxaline-2,3-dione] | – | – | – | – | – | – | – | – | – | – | – | – | – | – | effect on glutamate-induced DCD [12]: had no effect
CCN(c1nc(N)c(C(=O)NC(=N)N)nc1Cl)C(C)C [EIPA, 5-(N-ethyl-N-isopropyl)amiloride] | – | – | – | – | failed to prevent or attenuate | – | – | – | – | – | – | – | significantly attenuated | – | effect on NMDA-induced increase in [Ca2+]c ([4]; EIPA 10 μM, Suppl. Fig. 9): inhibited neither NMDAR nor NCXrev; effect on gramicidin-induced increase in [Ca2+]c ([7]; EIPA 10 μM, Suppl. Fig. 9): inhibited neither NMDAR nor NCXrev
N=C(N)SCCc1ccc(OCc2ccc([N+](=O)[O-])cc2)cc1 [KB-R7943] | strongly attenuated | – | – | – | failed to prevent DCD | – | – | – | – | – | – | – | – | – | IC50 [13]: 13400 ± 3600 nM
C[C@]12N[C@H](Cc3ccccc31)c1ccccc12 [MK801] | inhibited | inhibited NMDA-induced ion currents | completely inhibited | 200 ± 40 | completely prevented | nor prevented | very effectively inhibited | 500 ± 80 | significantly lowered | neither attenuated | completely prevented DCD | completely prevented | failed to prevent or diminish | not affected | –
CC12CC3CC(C)(C1)CC(N)(C3)C2 [memantine] | inhibited | – | – | – | completely prevented | nor prevented | very effectively inhibited | 17100 ± 240 | significantly lowered | neither attenuated | completely prevented DCD | completely prevented | – | not affected | effect on NMDA-induced ion currents [2]: inhibited NMDA-induced ion currents; extent of inhibition of NMDA-induced increases in [Ca2+]c [4]: completely inhibited; IC50 [4]: 3600 ± 50 nM
